According to the EternaBench riboswitch data:

Assays:
MS2 coat protein [1] = assay: apparent Kd, MS2 coat protein; higher = weaker binding; RNA-MaP array
In short: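 RNA designs were transcribed from sequenced DNA templates on an Illumina sequencing chip and then incubated at room temperature with fluorescently labeled MS2 coat protein at 1.5 nM to 3 μM, with or without input ligand, in Tris-HCl pH 7.5 buffer containing KCl, MgCl2, BSA, DTT, tRNA and Tween20. Incubation lasted 0.8–1.5 h at the lowest protein concentrations and 10–20 min at the highest. Apparent Kd is the median of binding-curve fits made for each cluster. Designs measured on fewer than 10 clusters were excluded.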

MS2 coat protein [2] = assay: apparent Kd, MS2 coat protein; higher = weaker binding; RNA-MaP array; FMN 200 µM where present
In short: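 Two titrations, one without ligand and one with constant ligand, were run with SNAP-549-labelled MS2 coat protein from 0.7 or 1.5 nM, doubling to 3 µM. The targets were designs transcribed by stalled E. coli RNA polymerase on Illumina sequencing-chip clusters, in 100 mM Tris-HCl pH 7.5, 80 mM KCl, 4 mM MgCl2, BSA, DTT, yeast tRNA and Tween-20. The apparent Kd is the median of filtered per-cluster binding-curve fits, with green signal normalised to red-channel RNA signal and control-cluster median Fmax.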

[3] = designed as: ON switch for flavin mononucleotide, no ligand
[4] = ligand present: flavin mononucleotide, designed as: ON switch for flavin mononucleotide
[5] = designed as: OFF switch for flavin mononucleotide, no ligand
[6] = ligand present: flavin mononucleotide, designed as: OFF switch for flavin mononucleotide

Sequence	apparent Kd (MS2 coat protein [2]; [5]) [µM]	apparent Kd (MS2 coat protein [2]; [6]) [µM]	further results
CAAGUAGUGGCAUUAACAUGAGGAUCACCCAUGUUGUGCGUCAGAAGGGCUCUAAUGGAUAACCAGCAGGAUAUGAUUUUCAUC			apparent Kd (MS2 coat protein [1]; [3]): 0.00692 µM; apparent Kd (MS2 coat protein [1]; [4]): 0.00689 µM
UUCCACCUAAAGCGUUGCCCUCGUGAUGAUACCAGUUUCAGCGGUAACCCUUGGCAGCAUCGGACAUGAGGAUCACCCAUGUGGA			apparent Kd (MS2 coat protein [1]; designed as: OFF switch for theophylline, no ligand): 0.106 µM; apparent Kd (MS2 coat protein [1]; ligand present: theophylline, designed as: OFF switch for theophylline): 0.213 µM
GUAUGGGCUGUAAGGAUAUCUAAGCCGGUUGUGGCAGAGAAGGUACAUGAGGAUCACCCAUGUGGACUUGGGUC			apparent Kd (MS2 coat protein [1]; [5]): 0.0139 µM; apparent Kd (MS2 coat protein [1]; [6]): 0.0157 µM
UCACGGUCAGGAUAUCCUACCUUAGGGCAACCAUGGUAAACGGAGAAGGGACAUGAGGAUCACCCAUGUACAGC			apparent Kd (MS2 coat protein [1]; [5]): 0.0129 µM; apparent Kd (MS2 coat protein [1]; [6]): 0.0268 µM
ACAAGAGUAAAACAUACAUGAGGAUCACCCAUGUUAUCAACAAAGGAUAUCGUUGUGGUAGGGAACGAGAAGGUUGCAAAAUCA			apparent Kd (MS2 coat protein [1]; [3]): 0.0154 µM; apparent Kd (MS2 coat protein [1]; [4]): 0.0117 µM
AUGUGAUAGGAGAAGGGCUGUCCAUGGACAUCACAGUACAUCCACAUGAGGAUCACCCAUGUUAAGCAGGAUAUCCUGUCGUGU			apparent Kd (MS2 coat protein [1]; [5]): 0.0272 µM; apparent Kd (MS2 coat protein [1]; [6]): 0.0589 µM
GAAUGAAUACAAGGAUAUCCCACAUGAGGAUCACCCAUGUAAAUACAAAUGUAAUACGUUGCUAAGGAGAAGGUGUAGAACAAA			apparent Kd (MS2 coat protein [1]; [3]): 0.113 µM; apparent Kd (MS2 coat protein [1]; [4]): 0.0289 µM
CUCGCAAAUGGAGGAUAUGCCGAGAUCCCUAUCCUCAGGACCUCCACAUGAGGAUCACCCAUGUUGCAGAAGGCCAGUGUGAAG			apparent Kd (MS2 coat protein [1]; [5]): 0.0144 µM; apparent Kd (MS2 coat protein [1]; [6]): 0.0122 µM
UGGUACUAGGGAGGAUAUGGGAAGAUACAUGAGGAUCACCCAUGUUUAAGAAUGCUGAGAGGCAACUAGAAGGCCCUAGUACCU			apparent Kd (MS2 coat protein [2]; [3]): 0.439 µM; apparent Kd (MS2 coat protein [2]; [4]): 0.0209 µM
UUUUAACAUGAGGAUCACCCAUGUGAGGAUAUCGAAAUUUAUAUUAAUAUUUAUUUUUCGAGAAGGCACAUUUU	0.164	0.159	
GACUAGGCAGGAUAUACAUGAGGAUCACCCAUGUGUCUGCGUUAAGCACGUGAAGACGGUAGAAGGGCCUUCAC	0.0116	0.0135	
AUAUCCCGAGGAUAUACAUGAGGAUCACCCAUGUCGGGCCUCUGGCCUAAGGCCGAAAGUAGAAGGUGGGUUUC	0.177	0.25	
UGUCGGAGCAGAGGAUAUUACAUGAGGAUCACCCAUGUAUGAACCAAUAGCUGGAAACAGCAAUGCAAGAAGGCUGCUCCGACA	0.00505	0.00653	
GGAUAGGACAGAGGAUAUACCGAUAGGAUCUACUAUCGAACAAUCCUCACAUGAGGAUCACCCAUGUAGAAGGCUGUCCUAUCG	0.0239	0.274	
GUCAGCUCGUGAGGAUAUACAACACAGCUUCGGCAGUGUAUUAAGAUCACAUGAGGAUCACCCAUGUAGAAGGCACGAGCUGAU	0.0131	0.209	
CUUAGUAUCUAGGAUAUCUAGUACAUAGUAUCUAGAGAAGGAGAUACAUGAGGAUCACCCAUGUUCUGUGAUCU	0.272	0.0404	
GCGUAAUUGAUCCUAUUUACCAACAUGAGGAUCACCCAUGUGCAGGAUAUGCUAAAGAUAGAUAAGCAGAAGGGCAUUUACCGC	0.047	0.211	
GUAGCAUUAUAAGGAUAUUCAUACCGGAAACGGACAUGAGGAUCACCCAUGUGGCGAAAGCCUUGGGAGAAGGUAUUAUGCUAC			apparent Kd (MS2 coat protein [2]; [3]): 0.537 µM; apparent Kd (MS2 coat protein [2]; [4]): 0.0249 µM
AGCUGUGGCCGAGGAUAUCUGUUCCAUAUAACCGAAAUAUAAUCGGACAUGAGGAUCACCCAUGUAGAGAAGGCGGUCUCAGCA	0.0227	0.0248	
AACUAGUGAGGAUAUACAUGAGGAUCACCCAUGUACGUCGUGGGUAGAAAACAAGUCAGUAGAAGGUGCUAGAC	0.157	0.248	
UCCAACCCUGUGAGGAUAUCGUCCAUUUUUUGUUACGAGAAGGCACAUGAGGAUCACCCAUGUUUUUUAUUUUU	0.0219	0.134	
UCGUACAUUCGAGGAUAUCGGUGAUAAAUAAUACGAGAAGGCGAUUGUGGGAAUAACGCCUUAGACAUGAGGAUCACCCAUGUA			apparent Kd (MS2 coat protein [2]; [3]): 0.0724 µM; apparent Kd (MS2 coat protein [2]; [4]): 0.0626 µM
UUUUAGUGAGGAUAUGUGGCUUCGAUCGUGAGAUCGAGGCUACAGAAGGCACAUGAGGAUCACCCAUGUUCCUG	0.0157	0.0557	
